Key:
Type in all cases: functional
NCI-H460 = experiment: Cytotoxicity against human NCI-H460 cells assessed as cell growth at 100 uM after 48 hrs by sulforhodamine B assay; conditions: NCI-H460, 48 h, read-out: Activity
Procedure, shortened: (§1)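 Primary one-dose screen on a three-line panel (MCF7 breast, NCI-H460 lung, SF-268 CNS) at 10^-4 M. Cells were preincubated 24–48 h before a single addition of the agent, followed by 48 h incubation. Endpoint was SRB protein staining, reported as percent growth versus untreated controls.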

MCF7 [1] = experiment: Cytotoxicity against human MCF7 cells assessed as cell growth at 100 uM after 48 hrs by sulforhodamine B assay; conditions: MCF7, 48 h, read-out: Activity; procedure, shortened: as §1
SF-268 = experiment: Cytotoxicity against human SF268 cells assessed as cell growth at 100 uM after 48 hrs by sulforhodamine B assay; conditions: SF-268, 48 h, read-out: Activity; procedure, shortened: as §1
MOLT-4 = experiment: Growth inhibition of human MOLT4 cells after 48 hrs by sulforhodamine B assay; conditions: MOLT-4, 48 h
Procedure, shortened: (§2)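 Five-concentration assay in about 60 human tumour lines, using 10-fold dilutions from 10^-4 to 10^-8 M with 48 h continuous exposure and an SRB protein endpoint. Percent growth at each level comes from time-zero, untreated-control and treated absorbances. GI50 is 50% lower net protein increase than control. Values beyond the tested range are given as greater or less than the extreme concentration.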

CCRF-CEM = experiment: Growth inhibition of human CCRF-CEM cells after 48 hrs by sulforhodamine B assay; conditions: for TGI: read-out: pTGI (converted); procedure, shortened: as §2
HOP-92 = experiment: Growth inhibition of human HOP92 cells after 48 hrs by sulforhodamine B assay; conditions: HOP-92, 48 h; for TGI: read-out: pTGI (converted); procedure, shortened: as §2
K562 = experiment: Growth inhibition of human K562 cells after 48 hrs by sulforhodamine B assay; conditions: K562, 48 h; procedure, shortened: as §2
SR = experiment: Growth inhibition of human SR cells after 48 hrs by sulforhodamine B assay; conditions: for TGI: read-out: pTGI (converted); procedure, shortened: as §2
HL-60(TB) = experiment: Growth inhibition of human HL-60(TB) cells after 48 hrs by sulforhodamine B assay; conditions: HL-60, 48 h
Procedure, shortened: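 Cells inoculated and preincubated 24–48 h in microtiter plates, then exposed continuously for 48 h to five 10-fold dilutions from 10^-4 to 10^-8 M. End point by sulforhodamine B protein staining, read spectrophotometrically against untreated controls and time-zero absorbance. Percent growth computed per concentration; GI50 taken where [(Ti−Tz)/(C−Tz)]×100 = 50, expressed as log molar value.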

[2] = Growth inhibition of human 786-O cells after 48 hrs by sulforhodamine B assay; conditions: 786-0, 48 h; procedure, shortened: as §2
NCI-H226 = experiment: Growth inhibition of human NCI-H226 cells after 48 hrs by sulforhodamine B assay; conditions: NCI-H226, 48 h; procedure, shortened: as §2
SNB-75 = experiment: Growth inhibition of human SNB75 cells after 48 hrs by sulforhodamine B assay; conditions: SNB-75, 48 h; procedure, shortened: as §2
[3] = Growth inhibition of human Hs 578T cells after 48 hrs by sulforhodamine B assay; procedure, shortened: as §2
U-251 = experiment: Growth inhibition of human U251 cells after 48 hrs by sulforhodamine B assay; conditions: U-251, 48 h; for TGI: read-out: pTGI (converted); procedure, shortened: as §2
MDA-MB-231 = experiment: Growth inhibition of human MDA-MB-231 cells after 48 hrs by sulforhodamine B assay; conditions: MDA-MB-231, 48 h; for TGI: read-out: pTGI (converted); procedure, shortened: as §2
SK-OV-3 = experiment: Growth inhibition of human SKOV3 cells after 48 hrs by sulforhodamine B assay; conditions: SK-OV-3, 48 h; procedure, shortened: as §2
SF-295 = experiment: Growth inhibition of human SF295 cells after 48 hrs by sulforhodamine B assay; conditions: SF-295, 48 h; procedure, shortened: as §2
MCF7 [4] = experiment: Growth inhibition of human MCF7 cells after 48 hrs by sulforhodamine B assay; conditions: MCF7, 48 h; procedure, shortened: as §2
HCT-116 = experiment: Growth inhibition of human HCT116 cells after 48 hrs by sulforhodamine B assay; conditions: HCT-116, 48 h; procedure, shortened: as §2
OVCAR-3 = experiment: Growth inhibition of human OVCAR-3 cells after 48 hrs by sulforhodamine B assay; conditions: OVCAR-3, 48 h; procedure, shortened: as §2
NCI-H23 = experiment: Growth inhibition of human NCI-H23 cells after 48 hrs by sulforhodamine B assay; conditions: NCI-H23, 48 h; procedure, shortened: as §2
[5] = read-out: pLC50 (the source's name) (converted)

Molecule O=C(CC1NC(=O)NC1=O)Nc1ccc(Cl)cc1 (stereo not given) has a growth at 100 µM (NCI-H460) of 121%, a growth at 100 µM (MCF7 [1]) of 115% and a growth at 100 µM (SF-268) of 114%.
With O=C(CN1C(=O)CNC1=O)Nc1cccc(C(F)(F)F)c1 the growth at 100 µM (NCI-H460) was 106%, the growth at 100 µM (MCF7 [1]) was 111% and the growth at 100 µM (SF-268) was 113%.
For O=C(CN1C(=O)N/C(=C\c2ccc(Cl)cc2)C1=O)Nc1ccccc1C(F)(F)F, the GI50 (MOLT-4) was 4.57 µM, the CC50 (MOLT-4; [5]) was 81.3 µM and the TGI (MOLT-4; read-out: pTGI (converted)) was 24 µM. The GI50 (CCRF-CEM) was 1.2 µM, the LC50 (CCRF-CEM) was greater than 100 µM and the TGI (CCRF-CEM) was greater than 100 µM. The GI50 (HOP-92) was 18.2 µM, the LC50 (HOP-92) was greater than 100 µM and the TGI (HOP-92) was 97.7 µM. The GI50 (K562) was 5.37 µM, the CC50 (K562; [5]) was greater than 100 µM and the TGI (K562; read-out: pTGI) was greater than 100 µM. The GI50 (SR) was 0.309 µM, the LC50 (SR) was 52.5 µM and the TGI (SR) was 12.6 µM. For the same molecule, the GI50 (HL-60(TB)) was 0.295 µM, the CC50 (HL-60(TB); [5]) was greater than 100 µM and the TGI (HL-60(TB); read-out: pTGI (converted)) was 2 µM.
With O=C(/C=C1\SC(=O)N(CC(=O)Nc2cccc(C(F)(F)F)c2)C1=O)Nc1ccc(Cl)cc1 the growth at 100 µM (NCI-H460) was 108%, the growth at 100 µM (MCF7 [1]) was 103% and the growth at 100 µM (SF-268) was 100%.
COc1ccc(/C=C2/NC(=O)N(CC(=O)Nc3cc(C(F)(F)F)ccc3Cl)C2=O)cc1 showed a GI50 [2] of 21.9 µM, a CC50 [2, 5] greater than 100 µM and a TGI ([2]; read-out: pTGI (converted)) greater than 100 µM. The GI50 (CCRF-CEM) was 21.9 µM, the LC50 (CCRF-CEM) was greater than 100 µM and the TGI (CCRF-CEM) was greater than 100 µM. The GI50 (NCI-H226) was 26.3 µM, the CC50 (NCI-H226; [5]) was greater than 100 µM and the TGI (NCI-H226; read-out: pTGI (converted)) was greater than 100 µM. The GI50 (HOP-92) was 6.03 µM, the LC50 (HOP-92) was 69.2 µM and the TGI (HOP-92) was 24 µM. It also gave a GI50 (SNB-75) of 2.69 µM, a CC50 (SNB-75; [5]) greater than 100 µM and a TGI (SNB-75; read-out: pTGI (converted)) of 16.6 µM. It also gave a GI50 [3] of 18.6 µM, a CC50 [3, 5] greater than 100 µM and a TGI ([3]; read-out: pTGI (converted)) of 91.2 µM. For the same molecule, the GI50 (U-251) was 9.33 µM, the LC50 (U-251) was greater than 100 µM and the TGI (U-251) was 63.1 µM. For the same molecule, the GI50 (MDA-MB-231) was 15.8 µM, the LC50 (MDA-MB-231) was greater than 100 µM and the TGI (MDA-MB-231) was greater than 100 µM. The GI50 (SK-OV-3) was 19.5 µM, the LC50 (SK-OV-3) was greater than 100 µM and the TGI (SK-OV-3; read-out: pTGI (converted)) was 81.3 µM. For the same molecule, the GI50 (SF-295) was 30.9 µM, the CC50 (SF-295; [5]) was greater than 100 µM and the TGI (SF-295; read-out: pTGI) was greater than 100 µM. The GI50 (SR) was 7.24 µM, the LC50 (SR) was 49 µM and the TGI (SR) was 20 µM.
For O=C(CC1SC(=O)NC1=O)Nc1nccs1 (stereo not given), the growth at 100 µM (NCI-H460) was 116%, the growth at 100 µM (MCF7 [1]) was 115% and the growth at 100 µM (SF-268) was 114%.
In the case of O=C(CN1C(=O)S/C(=C\c2ccc(Cl)cc2)C1=O)Nc1ccc(Cl)cc1, the growth at 100 µM (NCI-H460) is reported as 101%, the growth at 100 µM (MCF7 [1]) is reported as 102% and the growth at 100 µM (SF-268) is reported as 105%.
COc1ccc(/C=C2/NC(=O)N(CC(=O)Nc3cccc(C(F)(F)F)c3)C2=O)cc1 gave a GI50 (MCF7 [4]) of 2.82 µM, a CC50 (MCF7 [4]; [5]) greater than 100 µM and a TGI (MCF7 [4]; read-out: pTGI) greater than 100 µM. The growth at 100 µM (NCI-H460) was 44%, the GI50 (HCT-116) was 30.2 µM and the LC50 (HCT-116) was greater than 100 µM. For the same molecule, the TGI (HCT-116; read-out: pTGI (converted)) was greater than 100 µM, the GI50 (OVCAR-3) was 30.9 µM and the CC50 (OVCAR-3; [5]) was greater than 100 µM. For the same molecule, the TGI (OVCAR-3; read-out: pTGI (converted)) was 95.5 µM, the GI50 (NCI-H23) was 26.3 µM and the LC50 (NCI-H23) was greater than 100 µM. It also gave a TGI (NCI-H23; read-out: pTGI (converted)) of 89.1 µM, a GI50 (U-251) of 25.7 µM and an LC50 (U-251) greater than 100 µM. The TGI (U-251) was 69.2 µM, the GI50 (MDA-MB-231) was 23.4 µM and the LC50 (MDA-MB-231) was greater than 100 µM. It also gave a TGI (MDA-MB-231) of 58.9 µM, a growth at 100 µM (MCF7 [1]) of 64% and a growth at 100 µM (SF-268) of 65%.
COc1ccc(/C=C2\SC(=O)N(CC(=O)Nc3nccs3)C2=O)cc1 showed a growth at 100 µM (NCI-H460) of 98%, a growth at 100 µM (MCF7 [1]) of 98% and a growth at 100 µM (SF-268) of 107%.

From ChEMBL document CHEMBL1153575, “Synthesis and in vitro anticancer activity of 2,4-azolidinedione-acetic acids derivatives” (2009)
